Reference: ChEMBL document CHEMBL1145502, “Roxithromycin favorably modifies the initial phase of resistance against infection with macrolide-resistant Streptococcus pneumoniae in a murine pneumonia model” (Antimicrob Agents Chemother, 2007)
Values after ≈ are worked out from the molar mass of the structure shown. Active and inactive are the calls of the source. No cut-off for these calls is given here.

What was measured:
Plasma [1] = experiment: Drug level in Streptococcus pneumoniae NMU112 infected CBA/J mouse plasma at 5 mg/kg/day, po after 24 hrs; format: ADME, organism-based; parameters: route oral; settings: in vivo
Outline: (§1)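 Oral gavage at 5 mg/kg/day (0.075 mg twice daily, six doses). Plasma and PBS lung homogenates were taken 24, 48 and 72 h after the last dose. Assayed by HPLC-electrochemical detection with an erythromycin internal standard; linear ranges 0.15–10.5 (plasma) and 0.4–11.8 μg/ml (lung). Five mice per time point; mean ± SD.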

Plasma [2] = experiment: Drug level in Streptococcus pneumoniae NMU112 infected CBA/J mouse plasma at 5 mg/kg/day, po after 48 hrs; format: ADME, organism-based; parameters: route oral; settings: in vivo; outline: as §1
Streptococcus pneumoniae [3] = experiment: Antimicrobial activity against Streptococcus pneumoniae NMU112 infected in po dosed CBA/J mouse blood assessed as number of colony forming units after 7 days relative to control; format: functional
Outline: (§2)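 CBA/J mice (28–30 g) dosed by oral gavage twice daily for 3 days, saline as control. Infected 24 h after the last dose with 5 × 10⁴ CFU via the oropharynx under light ketamine/xylazine anesthesia. Blood, lung homogenate and pooled BALF supernatant were plated on agar with 200 μg/ml ERY and incubated about 24 h at 37°C for CFU. Three mice per group per time point, three experiments.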

Streptococcus pneumoniae [4] = experiment: Increase in Streptococcus pneumoniae NMU112 infection-induced reduction in MCP1 level in po dosed CBA/J mouse lung after 12 to 36 hrs by sandwich ELISA relative to control; format: functional, organism-based
Outline: (§3)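 Lung homogenate in lysis buffer with protease inhibitors, 30 min on ice, spun 12,000 × g 20 min at 4°C. KC or MCP-1 measured by sandwich ELISA, detection limit 2 pg/ml. Three mice per group per time point after infection with 5 × 10⁴ CFU, each sample in triplicate, two experiments.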

Streptococcus pneumoniae [5] = experiment: Antimicrobial activity against drug-resistant Streptococcus pneumoniae NMU112 infected CBA/J mouse assessed as animal survival at 1.25 mg/kg, po; format: functional, organism-based; parameters: dose 1.25 mg/kg
Outline: (§4)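 Male CBA/J mice, 3-4 weeks old, 28-30 g. Macrolide given by oral gavage in saline for 3 days; RXM, ERY and CLR twice daily at 12-h intervals, AZM once daily. Saline controls. 24 h after the last dose, mice were infected intratracheally with 5 × 10⁴ CFU NMU112 (erm(B)/mef(A)). Kaplan-Meier survival and median survival time, log rank test; 10 mice per group per experiment.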

Streptococcus pneumoniae [6] = experiment: Inhibition of pneumococcal surface protein A production in Streptococcus pneumoniae NMU112 lysates at 5 ug/mL after 12 hrs by Western blot relative to control; format: functional, organism-based
Outline: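 Strain NMU112 (5 × 10⁷ CFU/ml in THY) cultured 12 h at 37°C with drug. Sonicated whole-cell lysates run on SDS-PAGE and Western blotted; bands measured by densitometry as % of drug-free culture. Two cultures per dose, three experiments (n = 5–6).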

Streptococcus pneumoniae [7] = experiment: Reduction in Streptococcus pneumoniae NMU112 infection induced elevation in syndecan-1 shedding in po dosed CBA/J mouse bronchoalveolar lavage fluid relative to control; format: functional, organism-based; settings: Lung
Outline: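 Syndecan-1 ectodomains in 100 μl BALF measured by sandwich ELISA: 281-2 capture antibody, biotinylated 281-2 detection, streptavidin-HRP/TMB, read at 450 nm. Range 2.5–245 ng/ml. Three mice per time point, triplicate, three experiments.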

Streptococcus pneumoniae [8] = experiment: Reduction in Streptococcus pneumoniae NMU112 infection-induced elevation in keratinocyte-derived chemokine level in po dosed CBA/J mouse bronchoalveolar lavage fluid after 8 hrs by sandwich ELISA relative to control; format: functional, organism-based; settings: Lung
Streptococcus pneumoniae [9] = experiment: Antimicrobial activity against Streptococcus pneumoniae NMU112 infected in po dosed CBA/J mouse blood assessed as number of colony forming units after 5 days relative to control; format: functional; outline: as §2
Lung [10] = experiment: Drug level in Streptococcus pneumoniae NMU112 infected CBA/J mouse lung tissue at 5 mg/kg/day, po after 24 hrs; format: ADME, organism-based; parameters: route oral; settings: in vivo; outline: as §1
Streptococcus pneumoniae [11] = experiment: Inhibition of Streptococcus pneumoniae NMU112 induced MMP7 expression level in po dosed CBA/J mouse assessed as decrease in caseinolytic activity after 6 to 48 hrs relative to control; format: functional, organism-based
Outline: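 Casein zymography on lung extract (100 μg protein) in 4–16% casein gels. The 19-kDa mature MMP-7 lysis band was scanned by densitometry and expressed as % of infected controls. Five to six mice per time point, three experiments.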

Streptococcus pneumoniae [12] = experiment: Reduction in Streptococcus pneumoniae NMU112 infection-induced elevation in keratinocyte-derived chemokine level in po dosed CBA/J mouse lung after 12 hrs by sandwich ELISA relative to control; format: functional, organism-based; outline: as §3
Plasma [13] = experiment: Drug level in Streptococcus pneumoniae NMU112 infected CBA/J mouse plasma at 5 mg/kg/day, po after 72 hrs; format: ADME, organism-based; parameters: route oral; settings: in vivo; outline: as §1
Streptococcus pneumoniae [14] = experiment: Reduction of pneumolysin production in Streptococcus pneumoniae NMU112 lysates at 5 ug/mL after 12 hrs by Western blot relative to control; format: functional, organism-based
Outline: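 NMU112 at 5 × 10⁷ CFU/ml in THY cultured with macrolide at 37°C for 12 h, then whole-cell sonicated lysates run on SDS-PAGE and immunoblotted for pneumolysin. Band densitometry as mean % of drug-free culture; two cultures per dose per experiment, three experiments.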

Mus musculus [15] = species on record: Mus musculus; experiment: Reduction of MMP7 expression level in UV rays killed Streptococcus pneumoniae NMU112 infected CBA/J mouse bronchoalveolar lavage fluid relative to control; format: functional, organism-based; settings: Lung
Streptococcus pneumoniae [16] = experiment: Antimicrobial activity against Streptococcus pneumoniae NMU112 infected in po dosed CBA/J mouse lungs assessed as reduction in number of colony forming units after 24 to 48 hr relative to control; format: functional, organism-based; outline: as §2
Streptococcus pneumoniae [17] = experiment: Reduction of pneumolysin production in Streptococcus pneumoniae NMU112 infected CBA/J mouse lung lysates after 48 hrs of infection by Western blot relative to control; format: functional, organism-based
Outline: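 Left lungs (n, 3 per group per time point) homogenised in Tris-HCl pH 7.5 with NaCl and Triton X, then centrifuged. Extract (1 mg protein) immunoprecipitated with anti-PLY on protein G beads, run on SDS-12% PAGE and blotted. Band densitometry expressed as % of control mice after oral pretreatment and intratracheal NMU112 infection.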

Streptococcus pneumoniae [18] = experiment: Antimicrobial activity against Streptococcus pneumoniae NMU605 infected CBA/J mouse assessed as animal survival at => 2.5 mg/kg, po relative to control; format: functional, organism-based; parameters: dose 2.5 mg/kg
Streptococcus pneumoniae [19] = experiment: Antimicrobial activity against Streptococcus pneumoniae NMU605; format: functional
Outline: (§5)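 Broth microdilution MIC (NCCLS method) in Mueller-Hinton broth with 3% lysed horse blood; clinical isolates NMU605 (serotype 3) and NMUP45 (serotype 4).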

Mus musculus [20] = species on record: Mus musculus; experiment: Reduction of polymorphonuclear leukocytes in UV rays killed Streptococcus pneumoniae NMU112 infected CBA/J mouse bronchoalveolar lavage fluid relative to control; format: functional, organism-based; settings: Lung
Streptococcus pneumoniae [21] = experiment: Antimicrobial activity against Streptococcus pneumoniae NMUP45 infected CBA/J mouse assessed as animal survival at => 5 mg/kg, po relative to control; format: functional, organism-based; parameters: dose 5 mg/kg
Streptococcus pneumoniae [22] = experiment: Inhibition of Streptococcus pneumoniae NMU112 infection-induced polymorphonuclear leukocytes infiltration in CBA/J mouse lung assessed as MPO activity after 12 hrs relative to control; format: functional, organism-based
Outline: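 Lungs (n = 4 per group per time point) removed after blood collection, weighed and frozen, then assayed with an MPO kit. Activity given as units per mg protein.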

Streptococcus pneumoniae [23] = experiment: Antimicrobial activity against drug-resistant Streptococcus pneumoniae NMU112 infected CBA/J mouse assessed as median survival time at 5 mg/kg, po relative to control; format: functional; outline: as §4
Lung [24] = experiment: Drug level in Streptococcus pneumoniae NMU112 infected CBA/J mouse lung tissue at 5 mg/kg/day, po after 48 hrs; format: ADME, organism-based; parameters: route oral; settings: in vivo; outline: as §1
Streptococcus pneumoniae [25] = experiment: Antimicrobial activity against Streptococcus pneumoniae NMU112 infected in po dosed CBA/J mouse blood assessed as number of colony forming units after 4 days relative to control; format: functional; outline: as §2
Streptococcus pneumoniae [26] = experiment: Antimicrobial activity against Streptococcus pneumoniae NMU112 infected in po dosed CBA/J mouse bronchoalveolar lavage fluid assessed as reduction in number of colony forming units after 24 to 48 hrs relative to control; format: functional, organism-based; settings: Lung; outline: as §2
Streptococcus pneumoniae [27] = experiment: Antimicrobial activity against drug-resistant Streptococcus pneumoniae NMU112 infected CBA/J mouse assessed as median survival time at 7.5 mg/kg, po relative to control; format: functional; outline: as §4
Streptococcus pneumoniae [28] = experiment: Increase in Streptococcus pneumoniae NMU112 infection-induced reduction in MCP1 level in po dosed CBA/J mouse lung by sandwich ELISA relative to control
Streptococcus pneumoniae [29] = experiment: Antimicrobial activity against Streptococcus pneumoniae NMUP45; format: functional; outline: as §5
Streptococcus pneumoniae [30] = experiment: Antimicrobial activity against Streptococcus pneumoniae NMU112; format: functional
Outline: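 Broth microdilution MIC per NCCLS in Mueller-Hinton broth with 3% lysed horse blood.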

Streptococcus pneumoniae [31] = experiment: Reduction of pneumococcal surface protein A in Streptococcus pneumoniae NMU112 infected CBA/J mouse lung lysates after 48 hrs by Western blot relative to control; format: functional, organism-based
Outline: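 Left-lung Triton X extract (1 mg protein) immunoprecipitated with anti-PspA on protein G beads, then run on SDS-12% PAGE and Western blotted. Densitometry given as % of control. Three mice per group per time point.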

Streptococcus pneumoniae [32] = experiment: Antimicrobial activity against drug-resistant Streptococcus pneumoniae NMU112 infected CBA/J mouse assessed as median survival time at 10 mg/kg, po relative to control; format: functional; outline: as §4
Streptococcus pneumoniae [33] = experiment: Antimicrobial activity against Streptococcus pneumoniae NMU112 infected in po dosed CBA/J mouse blood assessed as number of colony forming units after 6 days relative to control; format: functional; outline: as §2
Lung [34] = experiment: Drug level in Streptococcus pneumoniae NMU112 infected CBA/J mouse lung tissue at 5 mg/kg/day, po after 72 hrs; format: ADME, organism-based; parameters: route oral; settings: in vivo; outline: as §1
Streptococcus pneumoniae [35] = experiment: Antimicrobial activity against Streptococcus pneumoniae NMU112 infected in po dosed CBA/J mouse assessed as delaying in development of bacteremia […]; format: functional, organism-based

CC[C@H]1OC(=O)[C@H](C)[C@@H](O[C@H]2C[C@@](C)(OC)[C@@H](O)[C@H](C)O2)[C@H](C)[C@@H](O[C@@H]2O[C@H](C)C[C@H](N(C)C)[C@H]2O)[C@](C)(O)C[C@@H](C)/C(=N\OCOCCOC)[C@H](C)[C@@H](O)[C@]1(C)O [ROXITHROMYCIN]
Concn (Plasma [1]): 3870 ng/mL
Concn (Plasma [2]): 1360 ng/mL
log10CFU/ml (Streptococcus pneumoniae [3]): >=5.11
Activity (Streptococcus pneumoniae [4]): Active
Activity (Streptococcus pneumoniae [5]): inactive
Activity (Streptococcus pneumoniae [6]): inactive
Activity (Streptococcus pneumoniae [7]): Active
Activity (Streptococcus pneumoniae [8]): Active
log10CFU/ml (Streptococcus pneumoniae [9]): 3.68
Concn (Lung [10]): 5220 ng/mL
Activity (Streptococcus pneumoniae [11]): Active
Activity (Streptococcus pneumoniae [12]): Active
Concn (Plasma [13]): 540 ng/mL
Activity (Streptococcus pneumoniae [14]): inactive
Activity (Mus musculus [15]): Active
Activity (Streptococcus pneumoniae [16]): Active
Activity (Streptococcus pneumoniae [17]): Active
Activity (Streptococcus pneumoniae [18]): Active
MIC (Streptococcus pneumoniae [19]): 0.06 µg/mL (≈ 0.0717 µM)
Activity (Mus musculus [20]): Active
Activity (Streptococcus pneumoniae [21]): Active
Activity (Streptococcus pneumoniae [22]): Active
MST (Streptococcus pneumoniae [23]): 5.8 days
Concn (Lung [24]): 2870 ng/mL
log10CFU/ml (Streptococcus pneumoniae [25]): 2.14
Activity (Streptococcus pneumoniae [26]): Active
MST (Streptococcus pneumoniae [27]): 6.3 days
Activity (Streptococcus pneumoniae [28]): Active
MIC (Streptococcus pneumoniae [29]): 4 µg/mL (≈ 4.78 µM)
MIC (Streptococcus pneumoniae [30]): ≥ 256 µg/mL
Activity (Streptococcus pneumoniae [31]): Active
MST (Streptococcus pneumoniae [32]): 6.6 days
log10CFU/ml (Streptococcus pneumoniae [33]): 4.27
Concn (Lung [34]): 650 ng/mL

CC[C@H]1OC(=O)[C@H](C)[C@@H](O[C@H]2C[C@@](C)(OC)[C@@H](O)[C@H](C)O2)[C@H](C)[C@@H](O[C@@H]2O[C@H](C)C[C@H](N(C)C)[C@H]2O)[C@](C)(OC)C[C@@H](C)C(=O)[C@H](C)[C@@H](O)[C@]1(C)O [CLARITHROMYCIN]
Activity (Streptococcus pneumoniae [6]): Active
Activity (Streptococcus pneumoniae [14]): Active
Activity (Streptococcus pneumoniae [35]): Active
MIC (Streptococcus pneumoniae [19]): 0.03 µg/mL (≈ 0.0401 µM)
MST (Streptococcus pneumoniae [23]): 6.82 days
MIC (Streptococcus pneumoniae [29]): 2 µg/mL (≈ 2.67 µM)
MIC (Streptococcus pneumoniae [30]): ≥ 256 µg/mL
MST (Streptococcus pneumoniae [32]): 8.45 days
